Assay results: ChEMBL document CHEMBL4346661, “Design, synthesis and evaluation of novel diaryl-1,5-diazoles derivatives bearing morpholine as potent dual COX-2/5-LOX inhibitors and antitumor agents” (Eur J Med Chem, 2019)
Calls of active or inactive are those of the source. The rule behind the calls is not given here.

Tests used:
B16-F10 [1] = assay: Antitumor activity against mouse B16F10 cells implanted in nude mouse assessed as tumor weight at 40 mg/kg, ip administered once per 2 days for 14 days by caliper method (reference value: 1.24g); type: functional
Summary of the method: (§1)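 Nude mice were given 5×10^6 F10 cells subcutaneously in the right flank. At about 100 mm3, 24 mice were randomized into four groups of vehicle or compound. Dosing was intraperitoneal every two days for two weeks. Tumor volume was recorded every other day. Tumors were excised and weighed after the last treatment, and body weight was monitored.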

B16-F10 [2] = assay: Induction of apoptosis in mouse B16F10 cells assessed as viable cells at 6.25 uM incubated for 48 hrs by Annexin-V-FITC/propidium iodide staining-based flow cytometric analysis (reference value: 94%); type: functional; details: B16-F10, 48 h, read-out: Activity
Summary of the method: (§2)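 F10 cells were exposed to 0, 3.125, 6.25, 12.5 or 25 µM for 48 h. Cells were stained with Annexin V/PI and read by flow cytometry. Data are mean ± SD of three independent experiments.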

B16-F10 [3] = assay: Induction of apoptosis in mouse B16F10 cells assessed as necrosis cells at 25 uM incubated for 48 hrs by Annexin-V-FITC/propidium iodide staining-based flow cytometric analysis (reference value: 0.186%); type: functional; summary of the method: as §2
A549 = assay: Antiproliferative activity against human A549 cells incubated for 48 hrs by MTT assay; type: functional, cell-based; details: A549, 48 h
Summary of the method: (§3)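 MTT assay on F10 (murine melanoma), HeLa, A549, MCF-7 and 293T (human renal epithelium) cells. IC50 given as mean ± SD of three independent experiments.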

B16-F10 [4] = assay: Induction of cell cycle arrest in mouse B16F10 cells assessed as cell accumulation at G2 phase at 25 uM incubated for 48 hrs by propidium iodide staining-based flow cytometric analysis (reference value: 22.43%); type: functional
[5] = Metabolic stability in mouse B16F10 cells implanted in nude mouse plasma assessed as peak time at 40 mg/kg, ip measured after 24 to 48 hrs by HPLC analysis; type: ADME, organism-based; details: in vivo
Summary of the method: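 Tumor-bearing nude mice dosed intraperitoneally. Blood was taken from the eye 24 h later and centrifuged to plasma. The plasma was extracted with ethyl acetate and analysed by HPLC for compound peak retention time.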

B16-F10 [6] = assay: Induction of cell cycle arrest in mouse B16F10 cells assessed as cell accumulation at G2 phase at 6.25 uM incubated for 48 hrs by propidium iodide staining-based flow cytometric analysis (reference value: 22.43%); type: functional
B16-F10 [7] = assay: Induction of cell cycle arrest in mouse B16F10 cells assessed as cell accumulation at S phase at 25 uM incubated for 48 hrs by propidium iodide staining-based flow cytometric analysis (reference value: 14.16%); type: functional
B16-F10 [8] = assay: Induction of cell cycle arrest in mouse B16F10 cells assessed as cell accumulation at G1 phase at 6.25 uM incubated for 48 hrs by propidium iodide staining-based flow cytometric analysis (reference value: 59.73%); type: functional
B16-F10 [9] = assay: Induction of apoptosis in mouse B16F10 cells assessed as late apoptosis cells at 3.125 uM incubated for 48 hrs in presence of apoptosis inhibitor z-VAD-fmk by Annexin-V-FITC/propidium iodide staining-based flow cytometric analysis (reference value: 3.13%); type: functional
B16-F10 [10] = assay: Induction of apoptosis in mouse B16F10 cells assessed as viable cells at 25 uM incubated for 48 hrs by Annexin-V-FITC/propidium iodide staining-based flow cytometric analysis (reference value: 94%); type: functional; details: B16-F10, 48 h, read-out: Activity; summary of the method: as §2
B16-F10 [11] = assay: Antitumor activity against mouse B16F10 cells implanted in nude mouse assessed as decrease in tumor weight at 20 mg/kg, ip administered once per 2 days for 14 days by caliper method relative to control; type: functional, organism-based; summary of the method: as §1
B16-F10 [12] = assay: Antitumor activity against mouse B16F10 cells implanted in nude mouse assessed as reduction in tumor size at 20 mg/kg, ip administered once per 2 days for 14 days by caliper method; type: functional; summary of the method: as §1
B16-F10 [13] = assay: Induction of apoptosis in mouse B16F10 cells assessed as late apoptosis cells at 12.5 uM incubated for 48 hrs by Annexin-V-FITC/propidium iodide staining-based flow cytometric analysis (reference value: 2.88%); type: functional; summary of the method: as §2
B16-F10 [14] = assay: Induction of cell cycle arrest in mouse B16F10 cells assessed as cell accumulation at S phase at 12.5 uM incubated for 48 hrs by propidium iodide staining-based flow cytometric analysis (reference value: 14.16%); type: functional
B16-F10 [15] = assay: Induction of cell cycle arrest in mouse B16F10 cells assessed as cell accumulation at G1 phase at 12.5 uM incubated for 48 hrs by propidium iodide staining-based flow cytometric analysis (reference value: 59.73%); type: functional
B16-F10 [16] = assay: Induction of apoptosis in mouse B16F10 cells assessed as viable cells at 3.125 uM incubated for 48 hrs in presence of apoptosis inhibitor z-VAD-fmk by Annexin-V-FITC/propidium iodide staining-based flow cytometric analysis (reference value: 92.5%); type: functional; details: B16-F10, 48 h, read-out: Activity
[17] = Toxicity in mouse B16F10 cells implanted in nude mouse assessed as change in body weight at 20 to 40 mg/kg, ip administered once per 2 days for 14 days; type: organism-based; details: in vivo
Summary of the method: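 Nude mice carried subcutaneous right-flank xenografts of 5×10^6 F10 cells. At about 100 mm3 tumor size they were randomized into groups of six (twenty-four mice, four groups): vehicle or 20 or 40 mg/kg, given intraperitoneally once every two days for two weeks. Body weight was tracked during treatment.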

B16-F10 [18] = assay: Antiproliferative activity against mouse B16F10 cells incubated for 48 hrs by MTT assay; type: functional, cell-based; details: B16-F10, 48 h; summary of the method: as §3
B16-F10 [19] = assay: Induction of apoptosis in mouse B16F10 cells incubated for 48 hrs by Annexin-V-FITC/propidium iodide staining-based flow cytometric analysis; type: functional, cell-based; summary of the method: as §2
Homo sapiens = species: Homo sapiens; assay: Selectivity index, ratio of IC50 for COX1 (unknown origin) to IC50 for COX2 (unknown origin)
Summary of the method: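 Ratio of COX-1 IC50 to COX-2 IC50, from human COX-1 and human COX-2 inhibitor screening assay kits. Each IC50 is the concentration giving 50% enzyme inhibition, taken as the mean of four determinations.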

B16-F10 [20] = assay: Induction of apoptosis in mouse B16F10 cells assessed as necrosis cells at 25 uM incubated for 48 hrs in presence of apoptosis inhibitor z-VAD-fmk by Annexin-V-FITC/propidium iodide staining-based flow cytometric analysis (reference value: 0.558%); type: functional
B16-F10 [21] = assay: Induction of apoptosis in mouse B16F10 cells assessed as necrosis cells at 12.5 uM incubated for 48 hrs by Annexin-V-FITC/propidium iodide staining-based flow cytometric analysis (reference value: 0.186%); type: functional; summary of the method: as §2
B16-F10 [22] = assay: Induction of apoptosis in mouse B16F10 cells assessed as late apoptosis cells at 6.25 uM incubated for 48 hrs in presence of apoptosis inhibitor z-VAD-fmk by Annexin-V-FITC/propidium iodide staining-based flow cytometric analysis (reference value: 3.13%); type: functional
B16-F10 [23] = assay: Induction of apoptosis in mouse B16F10 cells assessed as late apoptosis cells at 25 uM incubated for 48 hrs in presence of apoptosis inhibitor z-VAD-fmk by Annexin-V-FITC/propidium iodide staining-based flow cytometric analysis (reference value: 3.13%); type: functional
B16-F10 [24] = assay: Induction of apoptosis in mouse B16F10 cells assessed as necrosis cells at 6.25 uM incubated for 48 hrs by Annexin-V-FITC/propidium iodide staining-based flow cytometric analysis (reference value: 0.186%); type: functional; summary of the method: as §2

In the case of `NS(=O)(=O)c1ccc(-n2nc(C(=O)NCCCN3CCOCC3)cc2-c2ccc(C(F)(F)F)cc2)cc1`, the Activity (B16-F10 [1]) is reported as 0.48 g, the viability at 6.25 µM (B16-F10 [2]) is reported as 77.2% and the Activity (B16-F10 [3]) is reported as 1.33%. The IC50 (A549) was 11 µM, the Activity (B16-F10 [4]) was 33.6% and the Retention_time [5] was 39.95 min. For the same compound, the Activity (B16-F10 [6]) was 31.04%, the Activity (B16-F10 [7]) was 12.87% and the Activity (B16-F10 [8]) was 50.07%. The Activity (B16-F10 [9]) was 4.52%, the viability at 25 µM (B16-F10 [10]) was 51.8% and the Activity (B16-F10 [11]) was “Active”. For the same compound, the Activity (B16-F10 [12]) was 1076.58 mm3, the Activity (B16-F10 [13]) was 5.09% and the Activity (B16-F10 [14]) was 15.42%. The Activity (B16-F10 [15]) was 49.08%, the viability at 3.125 µM (B16-F10 [16]) was 90.9% and the Activity [17] was “Non-Toxic”. The IC50 (B16-F10 [18]) was 6.43 µM, the Activity (B16-F10 [19]) was “Dose-dependent effect” and the Ratio IC50 (Homo sapiens) was 189. For the same compound, the Activity (B16-F10 [20]) was 0.845%, the Activity (B16-F10 [21]) was 0.685% and the Activity (B16-F10 [22]) was 5.34%. For the same compound, the Activity (B16-F10 [23]) was 9.1% and the Activity (B16-F10 [24]) was 0.366%.
